From ChEMBL document CHEMBL1137356, “Tricyclic imidazoline derivatives as potent and selective adenosine A1 receptor antagonists” (J Med Chem, 2006)

Columns and labels:
[1] = target: Adenosine receptors; A1 & A2b (Homo sapiens) (UniProt P30542+P29275); assay: Selectivity for human adenosine A1 receptor over adenosine A2B receptor; format: protein assay
Adenosine receptor A2b = target: T1, Adenosine receptor A2b (Homo sapiens, UniProt P29275); assay: Displacement of [125I]3-(4-aminobenzyl)-8-phenyloxyacetate-1-propyl-xanthine from human adenosine A2B receptor
T1 sequence (P29275 whole entry): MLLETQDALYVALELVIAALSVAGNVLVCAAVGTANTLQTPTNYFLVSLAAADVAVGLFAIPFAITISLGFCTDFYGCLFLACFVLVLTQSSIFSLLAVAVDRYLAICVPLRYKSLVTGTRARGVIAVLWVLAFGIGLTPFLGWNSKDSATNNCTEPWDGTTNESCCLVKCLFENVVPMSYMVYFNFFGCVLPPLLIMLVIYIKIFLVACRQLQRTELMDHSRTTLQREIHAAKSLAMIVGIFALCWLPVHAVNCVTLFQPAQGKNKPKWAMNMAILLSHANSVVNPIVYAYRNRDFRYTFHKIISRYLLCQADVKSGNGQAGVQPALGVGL

[2] = target: Adenosine receptor A2a (Rattus norvegicus) (UniProt P30543); assay: Displacement of [3H]ZM-241385 from adenosine A2A receptor in rat striatal membrane at 10 uM relative to control; format: cell membranes; conditions: Striatum
Adenosine receptor A1 [3] = target: T2, Adenosine receptor A1 (Homo sapiens, UniProt P30542); assay: Displacement of [125I]ABA from human adenosine A1 receptor
T2 sequence (P30542 whole entry): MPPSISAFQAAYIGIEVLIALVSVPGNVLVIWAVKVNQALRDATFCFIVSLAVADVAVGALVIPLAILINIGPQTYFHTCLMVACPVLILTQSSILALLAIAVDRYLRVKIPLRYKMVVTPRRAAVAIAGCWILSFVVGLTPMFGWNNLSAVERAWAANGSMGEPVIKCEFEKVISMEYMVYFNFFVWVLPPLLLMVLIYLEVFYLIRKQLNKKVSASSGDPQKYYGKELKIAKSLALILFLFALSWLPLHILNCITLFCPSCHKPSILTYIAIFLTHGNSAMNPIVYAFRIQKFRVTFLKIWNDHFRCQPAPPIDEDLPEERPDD

[4] = target: Adenosine receptors; A1 & A2a (Homo sapiens) (UniProt P30542+P29274); assay: Selectivity for human adenosine A1 receptor over adenosine A2A receptor; format: protein assay
Adenosine receptor A3 = target: T3, Adenosine receptor A3 (Homo sapiens, UniProt P0DMS8); assay: Displacement of [125I]ABA from human adenosine A3 receptor
T3 sequence (P0DMS8 whole entry): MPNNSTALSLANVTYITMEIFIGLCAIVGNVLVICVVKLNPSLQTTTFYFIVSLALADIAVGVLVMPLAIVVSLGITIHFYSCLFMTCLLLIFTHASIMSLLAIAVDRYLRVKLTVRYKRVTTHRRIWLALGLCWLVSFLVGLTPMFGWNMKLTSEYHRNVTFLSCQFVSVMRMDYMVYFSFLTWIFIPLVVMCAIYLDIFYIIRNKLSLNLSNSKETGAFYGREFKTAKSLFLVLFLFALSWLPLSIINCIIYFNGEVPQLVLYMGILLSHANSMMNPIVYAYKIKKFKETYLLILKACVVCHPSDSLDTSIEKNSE

Adenosine receptor A2a [5] = target: Adenosine receptor A2a (Homo sapiens, UniProt P29274); assay: Displacement of [125I]ZM-241385 from human adenosine A2A receptor
Adenosine receptor A1 [6] = target: T4, Adenosine receptor A1 (Rattus norvegicus, UniProt P25099); assay: Intrinsic activity at adenosine A1 receptor assessed as blockade of CPA in isolated spontaneously beating rat atria; format: functional; conditions: read-out: pA2 (converted)
T4 sequence (P25099 whole entry): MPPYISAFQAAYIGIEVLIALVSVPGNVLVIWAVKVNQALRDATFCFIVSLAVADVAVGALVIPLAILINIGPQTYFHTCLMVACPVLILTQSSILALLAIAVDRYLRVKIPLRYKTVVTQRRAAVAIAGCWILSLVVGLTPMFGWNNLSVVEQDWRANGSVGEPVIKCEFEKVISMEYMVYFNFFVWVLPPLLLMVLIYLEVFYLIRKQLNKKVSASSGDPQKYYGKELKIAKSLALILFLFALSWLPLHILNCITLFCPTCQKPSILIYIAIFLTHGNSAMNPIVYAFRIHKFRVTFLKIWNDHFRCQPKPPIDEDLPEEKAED

Adenosine receptor A2a [7] = target: Adenosine receptor A2a (Rattus norvegicus, UniProt P30543); assay: Displacement of [3H]ZM-241385 from adenosine A2A receptor in rat striatal membrane; format: cell membranes, Striatum
Method in brief: (§1)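 Rat brain membranes (cerebral cortex for A1, striatum for A2A) homogenized in 10 mM EDTA/10 mM Na-HEPES pH 7.4 with protease inhibitors, washed, stored at -80 °C. 40-70 µg protein incubated in triplicate with radioligand plus seven competitor concentrations in HEPES/EDTA buffer with 2 units/mL adenosine deaminase, 2.5 h, 21 °C. A1: [3H]DPCPX 2 nM, nonspecific with 10 µM NECA; A2A: [3H]ZM241385 0.5-1.2 nM, nonspecific with 10 µM XAC. GF/C filtration; single-site fit, Cheng-Prusoff Ki.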

Adenosine receptor A1 [8] = target: T4, Adenosine receptor A1; assay: Displacement of [3H]DPCPX from adenosine A1 receptor in rat cerebral cortex; format: tissue-based; method in brief: as §1
Rattus norvegicus [9] = assay: Volume of distribution in rat at 1 mg/kg, po; format: ADME, organism-based; parameters: dose 1 mg/kg, route oral; conditions: in vivo
Method in brief: (§2)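 Rats given 1 mg/kg orally and intravenously to obtain pharmacokinetic parameters.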

Rattus norvegicus [10] = assay: Sodium excretion level in po dosed rat diuresis model; format: ADME, organism-based
Method in brief: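 Rats held in metabolic cages and dosed by gavage as 0.5% cmc suspension at several doses; urine collected for 4 h and sodium excretion (UNaV) measured.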

[11] = AUC(last) in rat at 1 mg/kg, po; format: ADME, organism-based, Plasma; parameters: time 0 - last, dose 1 mg/kg, route oral; conditions: plasma; method in brief: as §2
[12] = Oral bioavailability in rat at 1 mg/kg, iv and po; format: ADME, organism-based; conditions: in vivo; method in brief: as §2
[13] = Clearance in rat at 1 mg/kg, po; format: ADME, organism-based; parameters: dose 1 mg/kg, route oral; conditions: in vivo; method in brief: as §2
[14] = Half life in rat 1 mg/kg, po; format: ADME, organism-based; parameters: dose 1 mg/kg, route oral; conditions: in vivo; method in brief: as §2
[15] = Aqueous solubility of the compound; format: physicochemical

Adenosine receptor A2a (Homo sapiens, UniProt P29274), sequence (P29274 whole entry): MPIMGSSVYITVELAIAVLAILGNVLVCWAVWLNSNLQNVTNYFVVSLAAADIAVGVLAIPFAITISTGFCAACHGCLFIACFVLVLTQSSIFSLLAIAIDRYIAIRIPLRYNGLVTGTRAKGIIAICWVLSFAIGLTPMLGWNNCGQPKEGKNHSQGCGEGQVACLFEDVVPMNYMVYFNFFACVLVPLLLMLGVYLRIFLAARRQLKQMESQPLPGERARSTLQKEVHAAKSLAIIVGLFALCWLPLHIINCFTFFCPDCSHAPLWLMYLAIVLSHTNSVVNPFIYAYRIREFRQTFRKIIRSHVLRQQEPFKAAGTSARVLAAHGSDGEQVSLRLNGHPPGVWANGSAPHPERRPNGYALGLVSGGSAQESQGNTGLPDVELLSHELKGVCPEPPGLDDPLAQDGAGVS
Adenosine receptor A2a (Rattus norvegicus), sequence (P30543 whole entry): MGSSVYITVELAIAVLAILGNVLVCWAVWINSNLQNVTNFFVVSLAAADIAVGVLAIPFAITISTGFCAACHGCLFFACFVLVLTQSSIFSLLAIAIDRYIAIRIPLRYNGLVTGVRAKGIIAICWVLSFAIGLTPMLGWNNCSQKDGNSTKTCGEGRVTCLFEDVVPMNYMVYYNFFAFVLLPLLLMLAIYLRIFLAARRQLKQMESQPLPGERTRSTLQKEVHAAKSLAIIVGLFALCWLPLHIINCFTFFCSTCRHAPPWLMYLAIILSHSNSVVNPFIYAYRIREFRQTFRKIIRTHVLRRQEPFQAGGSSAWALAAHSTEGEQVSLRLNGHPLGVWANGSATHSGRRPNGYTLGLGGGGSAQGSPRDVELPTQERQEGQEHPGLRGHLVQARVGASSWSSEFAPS
Adenosine receptor A2a (Rattus norvegicus, UniProt P30543), sequence (P30543 whole entry): as above
Adenosine receptors; A1 & A2a (Homo sapiens), sequence (P29274 whole entry, looked up, one chain of several): as the sequence (P29274 whole entry) above

CCCN1C(=O)N2C[C@@H](CC)N=C2c2[nH]c(C34CCC(CCC(=O)O)(CC3)CC4)nc21
Ratio Ki [1]: 54 | Ki (Adenosine receptor A2b): 1900 nM | Activity [2]: 83% | Ki (Adenosine receptor A1 [3]): 35 nM | Ratio Ki [4]: > 280 | Ki (Adenosine receptor A3): > 10000 nM | Ki (Adenosine receptor A2a [5]): > 10000 nM

CCCN1C(=O)N2C[C@@H](C(C)C)N=C2c2[nH]c(C34CCC(O)(CC3)CC4)nc21 [listing 1 of 2 here]
Ratio Ki [1]: 57 | Ratio Ki [4]: 46

CCCN1C(=O)N2C[C@@H](C)N=C2c2[nH]c(C34CCC(O)(CC3)CC4)nc21
Ratio Ki [1]: 37 | Ki (Adenosine receptor A2b): 2200 nM | Activity [2]: 32% | Ki (Adenosine receptor A1 [3]): 60 nM

CCCN1C(=O)N2C[C@@H](CC)N=C2c2[nH]c(C34CCC(O)(CC3)CC4)nc21
Ki (Adenosine receptor A2b): 580 nM | Ki (Adenosine receptor A1 [3]): 22 nM | Ki (Adenosine receptor A3): > 10000 nM | Kb (Adenosine receptor A1 [6]): 1.32 nM | Ki (Adenosine receptor A2a [5]): 4400 nM | Ki (Adenosine receptor A2a [7]): 2700 nM | Ki (Adenosine receptor A1 [8]): 6 nM

CCCn1c(=O)c2[nH]c(C34CCC(CCC(=O)O)(CC3)CC4)nc2n(CCC)c1=O [TONAPOFYLLINE]
Ki (Adenosine receptor A2b): 90 nM | Ki (Adenosine receptor A3): > 10000 nM | Kb (Adenosine receptor A1 [6]): 0.158 nM | Ki (Adenosine receptor A2a [5]): 6400 nM | Ki (Adenosine receptor A1 [8]): 1 nM

CCCN1C(=O)N2C[C@@H](CC(C)C)N=C2c2[nH]c(C34CCC(O)(CC3)CC4)nc21
Activity [2]: 97% | Ki (Adenosine receptor A1 [8]): 170 nM

CCCN1C(=O)N2C[C@H](CC)N=C2c2[nH]c(C34CCC(C(=O)O)(CC3)CC4)nc21
Activity [2]: 80% | Ki (Adenosine receptor A1 [8]): > 250 nM

CCCN1C(=O)N2C[C@@H](c3ccccc3)N=C2c2[nH]c(C34CCC(O)(CC3)CC4)nc21
Activity [2]: 79%

CCCN1C(=O)N2C[C@@H](C(C)C)N=C2c2[nH]c(C34CCC(O)(CC3)CC4)nc21 [listing 2 of 2 here]
Ki (Adenosine receptor A2b): 2000 nM | Ki (Adenosine receptor A1 [3]): 35 nM | Ki (Adenosine receptor A3): > 10000 nM | Kb (Adenosine receptor A1 [6]): 0.126 nM | Ki (Adenosine receptor A2a [5]): 1600 nM | Ki (Adenosine receptor A2a [7]): 1100 nM | Ki (Adenosine receptor A1 [8]): 4 nM

CCCN1C(=O)N2CC[C@@H](CC)N=C2c2[nH]c(C34CCC(O)(CC3)CC4)nc21
Ki (Adenosine receptor A1 [8]): > 250 nM

CCCN1C(=O)N2C[C@H](CC)N=C2c2[nH]c(C34CCC(O)(CC3)CC4)nc21
Activity [2]: 70% | Ki (Adenosine receptor A1 [8]): > 100 nM

CCCN1C(=O)N2C[C@@H](CC)N=C2c2[nH]c(C34CCC(O)(CC3)CC4)nc21.Cl
Vdss (Rattus norvegicus [9]): 4.1 L/kg | ED50 (Rattus norvegicus [10]): 0.01 mg/kg | AUC(0-t) [11]: 800 ng·h/mL | bioavailability [12]: 84% | CL/F [13]: 18 mL/min/kg | half-life [14]: 3.8 h | solubility [15]: 100 mg/mL

CCCN1C(=O)N2CCN=C2c2[nH]c(C34CCC(O)(CC3)CC4)nc21
Activity [2]: 77% | Ki (Adenosine receptor A1 [8]): > 100 nM

CCC[C@@H]1CN2C(=O)N(CCC)c3[nH]c(C45CCC(O)(CC4)CC5)nc3C2=N1
Activity [2]: 90%
